Assay results reported in ChEMBL document CHEMBL2040750, “Hybrids of ravuconazole: synthesis and biological evaluation” (2012).
Values after ≈ are worked out from the molar mass of the structure shown. Active and inactive are the calls of the source. The calls are words filed in the database; no cut-off is given here.

Assays:
Format in all cases: functional
[1] = test system: Staphylococcus aureus; assay: Antibacterial activity Staphylococcus aureus NCIM 2079 at 100 ug/disc by agar-well diffusion assay; conditions: for zone of inhibition at 100 µg/disc: read-out: DIZ
How it was run: (§1)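 Agar-well diffusion screen against standard strains. Zone of inhibition is the read-out. Chloramphenicol, nystatin and ravuconazole were run as positive controls.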

[2] = test system: Escherichia coli; assay: Antibacterial activity Escherichia coli NCIM 2109 at 100 ug/disc by agar-well diffusion assay; conditions: for zone of inhibition at 100 µg/disc: read-out: DIZ; how it was run: as §1
[3] = test system: Bacillus subtilis; assay: Antibacterial activity Bacillus subtilis NCIM 2250 at 100 ug/disc by agar-well diffusion assay; conditions: for zone of inhibition at 100 µg/disc: read-out: DIZ; how it was run: as §1
[4] = test system: Pseudomonas aeruginosa; assay: Antibacterial activity Pseudomonas aeruginosa NCIM 2036 at 100 ug/disc by agar-well diffusion assay; conditions: for zone of inhibition at 100 µg/disc: read-out: DIZ; how it was run: as §1
[5] = test system: Aspergillus niger; assay: Antifungal activity Aspergillus niger NCIM 545 at 100 ug/disc by agar-well diffusion assay; conditions: for zone of inhibition at 100 µg/disc: read-out: DIZ; how it was run: as §1
[6] = test system: Candida albicans; assay: Antifungal activity Candida albicans NCIM 3471 at 100 ug/disc by agar-well diffusion assay; conditions: for zone of inhibition at 100 µg/disc: read-out: DIZ; how it was run: as §1
[7] = test system: Staphylococcus aureus; assay: Antibacterial activity Staphylococcus aureus NCIM 2079 after 24 hrs by NCCLS method
How it was run: (§2)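 Broth microdilution MIC per NCCLS. Compounds dissolved in DMSO, serially diluted in growth medium, incubated at 37 °C. Read at 24 h for bacteria and 24–72 h for fungi. MIC90 taken as the first well with about 90% growth reduction relative to the drug-free well.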

[8] = test system: Escherichia coli; assay: Antibacterial activity Escherichia coli NCIM 2109 after 24 hrs by NCCLS method; how it was run: as §2
[9] = test system: Bacillus subtilis; assay: Antibacterial activity Bacillus subtilis NCIM 2250 after 24 hrs by NCCLS method; how it was run: as §2
[10] = test system: Pseudomonas aeruginosa; assay: Antibacterial activity Pseudomonas aeruginosa NCIM 2036 after 24 hrs by NCCLS method; how it was run: as §2
[11] = test system: Aspergillus niger; assay: Antifungal activity Aspergillus niger NCIM 545 after 24 to 72 hrs by NCCLS method; how it was run: as §2
[12] = test system: Candida albicans; assay: Antifungal activity Candida albicans NCIM 3471 after 24 to 72 hrs by NCCLS method; how it was run: as §2

Compound	zone of inhibition at 100 µg/disc [1]	zone of inhibition at 100 µg/disc [2]	diameter of the inhibition zone (DIZ) [3]	zone of inhibition at 100 µg/disc [4]	zone of inhibition at 100 µg/disc [5]	zone of inhibition at 100 µg/disc [6]	MIC ([7]; NCIM 2079, 24 h)	MIC ([8]; NCIM 2109, 24 h)	MIC [9]	MIC ([10]; NCIM 2036, 24 h)	MIC [11]	MIC [12]	zone of inhibition at 100 µg/disc [3]	diameter of the inhibition zone (DIZ) [4]	MIC ([9]; NCIM 2250, 24 h)	MIC [10]	diameter of the inhibition zone (DIZ) [1]	MIC [7]	MIC [8]	also measured
FC(F)(F)c1cc(-c2csc(N/N=C(/Cn3cncn3)c3ccc(Cl)cc3)n2)cc(C(F)(F)F)c1	11.2 mm	15.6 mm	inactive	26.1 mm	8.66 mm	20.7 mm	> 64 mg/L	> 64 mg/L	inactive	32 mg/L (≈ 60.3 µM)	> 64 mg/L	32 mg/L (≈ 60.3 µM)	–	–	–	–	–	–	–	–
Fc1ccc(/C(Cn2cncn2)=N\Nc2nc(-c3ccc(Cl)cc3)cs2)cc1	22.3 mm	15.9 mm	–	–	20.7 mm	18.8 mm	64 mg/L (≈ 155 µM)	> 64 mg/L	–	–	16 mg/L (≈ 38.8 µM)	32 mg/L (≈ 77.5 µM)	20.5 mm	inactive	32 mg/L (≈ 77.5 µM)	inactive	–	–	–	–
FC(F)(F)c1cc(-c2csc(N/N=C(/Cn3cncn3)c3ccc(Br)cc3)n2)cc(C(F)(F)F)c1	–	11.4 mm	inactive	–	10.9 mm	13.9 mm	–	> 64 mg/L	inactive	–	> 64 mg/L	> 64 mg/L	–	inactive	–	inactive	inactive	inactive	–	–
Brc1ccc(/C(Cn2cncn2)=N\Nc2nc(-c3ccc(Br)cc3)cs2)cc1	–	10.9 mm	inactive	–	15.3 mm	13.9 mm	–	> 64 mg/L	inactive	–	> 64 mg/L	> 64 mg/L	–	inactive	–	inactive	inactive	inactive	–	–
Clc1ccc(-c2csc(N/N=C(/Cn3cncn3)c3ccc(Br)cc3)n2)cc1	13.1 mm	–	–	21.7 mm	16.7 mm	16.2 mm	> 64 mg/L	–	–	32 mg/L (≈ 67.5 µM)	32 mg/L (≈ 67.5 µM)	64 mg/L (≈ 135 µM)	17.3 mm	–	64 mg/L (≈ 135 µM)	–	–	–	inactive	diameter of the inhibition zone (DIZ) [2]: inactive
FC(F)(F)c1cc(/C(Cn2cncn2)=N\Nc2nc(-c3ccc(Cl)cc3)cs2)cc(C(F)(F)F)c1	–	13.2 mm	inactive	26.8 mm	19.1 mm	17.6 mm	–	> 64 mg/L	inactive	32 mg/L (≈ 60.3 µM)	16 mg/L (≈ 30.1 µM)	32 mg/L (≈ 60.3 µM)	–	–	–	–	inactive	inactive	–	–
O=[N+]([O-])c1ccc(/C(Cn2cncn2)=N\Nc2nc(-c3cc(C(F)(F)F)cc(C(F)(F)F)c3)cs2)cc1	17.2 mm	–	inactive	16.8 mm	–	–	64 mg/L (≈ 118 µM)	–	inactive	64 mg/L (≈ 118 µM)	inactive	inactive	–	–	–	–	–	–	inactive	diameter of the inhibition zone (DIZ) [2]: inactive; diameter of the inhibition zone (DIZ) [5]: inactive; diameter of the inhibition zone (DIZ) [6]: inactive
O=[N+]([O-])c1ccc(/C(Cn2cncn2)=N\Nc2nc(-c3ccc([N+](=O)[O-])cc3)cs2)cc1	–	10.8 mm	inactive	20.8 mm	–	–	–	> 64 mg/L	inactive	64 mg/L (≈ 142 µM)	inactive	inactive	–	–	–	–	inactive	inactive	–	diameter of the inhibition zone (DIZ) [5]: inactive; diameter of the inhibition zone (DIZ) [6]: inactive
O=[N+]([O-])c1ccc(-c2csc(N/N=C(/Cn3cncn3)c3cc(C(F)(F)F)cc(C(F)(F)F)c3)n2)cc1	–	11.1 mm	inactive	–	–	–	–	–	inactive	–	inactive	inactive	–	inactive	–	inactive	inactive	inactive	inactive	diameter of the inhibition zone (DIZ) [5]: inactive; diameter of the inhibition zone (DIZ) [6]: inactive
C[C@@H](c1nc(-c2ccc(C#N)cc2)cs1)[C@](O)(Cn1cncn1)c1ccc(F)cc1F [RAVUCONAZOLE]	–	–	inactive	–	20.2 mm	28.6 mm	–	–	inactive	–	32 mg/L (≈ 73.1 µM)	1 mg/L (≈ 2.29 µM)	–	inactive	–	inactive	inactive	inactive	inactive	diameter of the inhibition zone (DIZ) [2]: inactive
Fc1ccc(/C(Cn2cncn2)=N\Nc2nc(-c3ccc(F)cc3)cs2)cc1	16.1 mm	21.5 mm	–	24.1 mm	20.4 mm	16.3 mm	64 mg/L (≈ 161 µM)	32 mg/L (≈ 80.7 µM)	–	32 mg/L (≈ 80.7 µM)	16 mg/L (≈ 40.4 µM)	64 mg/L (≈ 161 µM)	24.4 mm	–	32 mg/L (≈ 80.7 µM)	–	–	–	–	–
Clc1ccc(/C(Cn2cncn2)=N\Nc2nc(-c3ccc(Br)cc3)cs2)cc1	19.1 mm	–	inactive	23.9 mm	18.6 mm	–	64 mg/L (≈ 135 µM)	–	inactive	32 mg/L (≈ 67.5 µM)	64 mg/L (≈ 135 µM)	inactive	–	–	–	–	–	–	inactive	diameter of the inhibition zone (DIZ) [2]: inactive; diameter of the inhibition zone (DIZ) [6]: inactive
O=[N+]([O-])c1ccc(-c2csc(N/N=C(/Cn3cncn3)c3ccc(Cl)cc3)n2)cc1	–	10.6 mm	–	–	14.5 mm	11.7 mm	–	> 64 mg/L	–	–	> 64 mg/L	> 64 mg/L	12.2 mm	inactive	> 64 mg/L	inactive	inactive	inactive	–	–
NYSTATIN	–	–	–	–	–	–	–	–	–	–	16 mg/L	16 mg/L	–	–	–	–	–	–	–	inhibition zone (IZ) [5]: 21.6 mm; inhibition zone (IZ) [6]: 23.3 mm
O=C(O)c1cn(C2CC2)c2cc(N3CCNCC3)c(F)cc2c1=O [CIPROFLOXACIN]	28.4 mm	26.2 mm	–	30.9 mm	–	–	–	–	–	16 mg/L (≈ 48.3 µM)	–	–	26.7 mm	–	16 mg/L (≈ 48.3 µM)	–	–	–	–	–
